# Screening data from PubChem BioAssay.
# CHO parental Ca – counter-screen for OX1R antagonists: effect in parental CHO cells; AID 463079; actives 0.63% (n = 330,000); parental CHO-K1, ATP-induced calcium, Fluo-8 fluorescence; inhibition, % at 5.6 µM;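 active = inhibition above that plate's mean sample inhibition plus 3 SD, cut at about 26% in these data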
#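 Test system: untransfected parental CHO cell line; also added: ATP stimulus; dosing: 5.6 µM, single dose; signal: calcium-sensitive Fluo-8 fluorescence; measure: percent inhibition of ATP-evoked calcium rise, normalized to controls; benchmarks: low control ATP plus DMSO, high control DMSO only; replication: one well per compound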
# TAAR1 antagonist – antagonists of human TAAR1; Q96RJ0; CHO RD-HGA16 TAAR1, Fluo-8 calcium fluorescence, antagonist; inhibition, % at 3 µM; actives 1.5% (n = 360,000);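 active = inhibition above a per-plate cutoff, the mean inhibition of test compounds on that plate plus 3 SD, cut at about 49% in these data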
# Target sequence (Q96RJ0 whole entry, looked up): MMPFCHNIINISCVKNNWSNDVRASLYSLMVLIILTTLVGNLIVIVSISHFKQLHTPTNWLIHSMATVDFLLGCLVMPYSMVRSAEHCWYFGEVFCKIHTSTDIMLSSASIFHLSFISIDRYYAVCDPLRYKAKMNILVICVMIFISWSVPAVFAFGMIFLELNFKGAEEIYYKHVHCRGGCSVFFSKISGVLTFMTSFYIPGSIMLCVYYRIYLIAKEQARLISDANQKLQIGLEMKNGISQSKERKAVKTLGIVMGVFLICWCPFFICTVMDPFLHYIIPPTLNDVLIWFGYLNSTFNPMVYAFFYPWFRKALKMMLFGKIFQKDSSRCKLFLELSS
#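 Material: RD-HGA16 CHO cells with stable hTAAR1 and Gα16; Dosing: single nominal final test compound concentration of 3 µM; Schedule: seeding 17-24 h prior, 75-min 37 °C, 30-min RT dye loading; Detection: kinetic Fluo-8 calcium fluorescence measurement; Measure: % inhibition from peak post-agonist over basal fluorescence ratio; Benchmarks: vehicle and agonist controls.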
# OX1R antag-1 – OX1R (human) antagonism; actives 1.8% (n = 330,000); O43613; inhibition, % at 6.6 µM; OX1R-expressing cells, FRET antagonist read-out; AID 485270; in the data active = inhibition mostly above about 38%, no sharp cut-off; inactive = mostly below about 40%
# OX1R antag-2 – blocks the human orexin 1 receptor. O43613. CHO/OX1R cells, Fluo-8 calcium fluorescence, orexin A. inhibition, % at 5 µM. actives 0.43% (n = 330,000). AID 434989;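 active = inhibition above its plate's threshold, mean inhibition of all tested compounds on the plate plus 3 SD, cut at about 37% in these data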
# GPR7 antagonist – antagonists of human GPR7 (neuropeptides B/W receptor 1); P48145; inhibition, % at 4.4 µM; actives 1.1% (n = 290,000); GPR7-expressing cells, fluorescence antagonist assay; AID 1861; in the data active = inhibition above about 16%, passing the limit was not always enough;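 also: cells stimulated with the agonist NPW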
# Target sequence (P48145 whole entry, looked up): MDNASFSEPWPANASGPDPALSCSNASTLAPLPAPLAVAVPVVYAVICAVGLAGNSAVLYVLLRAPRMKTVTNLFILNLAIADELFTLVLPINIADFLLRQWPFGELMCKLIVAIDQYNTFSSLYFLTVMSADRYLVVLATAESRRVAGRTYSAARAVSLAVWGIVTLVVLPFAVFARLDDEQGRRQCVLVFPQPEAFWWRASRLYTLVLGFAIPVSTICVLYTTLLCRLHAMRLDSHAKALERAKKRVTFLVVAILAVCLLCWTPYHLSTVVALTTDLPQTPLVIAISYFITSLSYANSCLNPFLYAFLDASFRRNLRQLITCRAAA
# TAAR1 agonist – agonists of human TAAR1; actives 0.99% (n = 360,000); activation, % at 3 µM; AID 624467; CHO RD-HGA16 TAAR1, Fluo-8 calcium fluorescence; vehicle wells 0%, saturating PEA agonist 100%; Q96RJ0;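 active = activation above the mean activation of all test compounds in the run plus 3 SD, cut at about 38% in these data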
#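 Repeats: no replicates (n 1) | Material: CHO-derived RD-HGA16 cells with stable Gα16 and human TAAR1 | Technique: Kinetic Fluo-8 calcium fluorescence | Schedule: 17-24 h seeding, 75 min 37 °C dye, 30 min RT | Evaluation: % activation from peak over basal fluorescence ratio, DMSO-to-PEA scaled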
# nonsel antag count – nonselective antagonism, TAAR1 counter-screen; shares compounds with TAAR1 antagonist; counterscreen cell line, calcium fluorescence, antagonist mode; inhibition, % at 3 µM; actives 77% (n = 2,400); AID 651780; in the data active = inhibition above about 22%;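 also: CHO-Ga16 host cells stimulated with ATP at an EC80 level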
# TAAR1 ant conf – confirmation of human TAAR1 antagonists | AID 651785 | inhibition, % at 3 µM | actives 40% (n = 2,400) | shares compounds with TAAR1 antagonist | TAAR1-expressing cells, fluorescence antagonist read-out; in the data active = inhibition above about 49%;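 also: CHO-Ga16 host cells challenged with agonist PEA near its EC80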
# Ga16 ag counter – nonselective Ga16 agonism, counter-screen; shares compounds with TAAR1 antagonist; Ga16-expressing cells, calcium fluorescence, agonist counterscreen; activation, % at 3 µM; actives 18% (n = 2,400); in the data active = activation above about 12%
# TAAR1 ag count – activates human TAAR1 in antagonist counter-screen; shares compounds with TAAR1 antagonist; actives 2% (n = 2,400); hTAAR1 cell line, fluorescence activation, agonist mode; activation, % at 3 µM; in the data active = activation above about 37%;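 also: CHO cells stably expressing TAAR1 with calcium dye readout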
# A number is an active result; - = inactive; . = not tested or not shown. Hits are enriched below; roughly 4.6% of the tested compounds scored in any of these assays.
SMILES,CHO parental Ca,TAAR1 antagonist,OX1R antag-1,OX1R antag-2,GPR7 antagonist,TAAR1 agonist,nonsel antag count,TAAR1 ant conf,Ga16 ag counter,TAAR1 ag count
COc1ccc(/C=N/NC(=O)c2ccc(COc3cccc4cccnc34)cc2)cc1O,-,63,-,-,-,-,26,-,-,-
O=C(CCCOc1ccc(Cl)cc1Cl)N1CCCc2ccccc21,-,50,-,-,-,-,-,-,-,-
NC(Cc1cnc[nH]1)c1csc(Nc2ccc(C(F)(F)F)cn2)n1 (centres undefined),.,-,.,.,.,-,.,.,.,.
CCOc1ccccc1N1CCN(C(=O)c2cc(S(=O)(=O)N(C)C)ccc2N2CCCC2)CC1,-,57,-,-,.,-,-,-,-,-
C[C@H](NC(=O)c1nc[nH]c1C(=O)NCC(=O)OCc1ccccc1)c1ccccc1,-,64.0,-,-,-,-,32.5,50.2,-,-
CCC1Oc2ccc(C)cc2N(CC(=O)NCC2COc3ccccc3O2)C1=O (centres undefined),-,67.2,-,-,-,-,23.6,48.7,-,-
O=C(NCC1CCCO1)c1cc2c([nH]c3ccccc32)c(-c2cccc(Br)c2)n1 (centres undefined),-,75,-,-,-,-,34,58,-,-
CC(=O)c1ccc(OCC(=O)Nc2ccc3c(c2)CCC3)cc1,-,84,-,-,-,-,-,-,-,-
O=C(COC(=O)c1cc[n+]([O-])cc1)Nc1ccccc1Sc1ccccc1,-,104.7,-,-,-,-,-,-,-,-
Cc1ccc2nc(-c3ccc(-c4cccc(Cl)c4)cc3)c(NCc3ccccc3)n2c1,-,64,-,-,.,-,32,-,-,-
Cc1nc(C(F)(F)F)ccc1C(=O)N1CCC1(C)C(=O)NS(=O)(=O)c1cccc(Cl)c1 (centres undefined),.,-,.,.,.,-,.,.,.,.
O=C1C2C3CCC(C3NCc3ccccc3)C2C(=O)N1Cc1ccccc1 (centres undefined),-,55.1,-,-,-,-,-,-,-,-
COCCOC(=O)c1c(C)n(C)c2ccc(OC(=O)c3ccccc3OC)cc12,-,53,-,-,-,-,26,-,-,-
Cc1c(Cl)cccc1Nc1nc(N)nc(CN2CCc3ccccc3C2)n1,-,-,-,-,-,-,.,.,.,.
CC(=O)N1N=C(c2ccc(C)c([N+](=O)[O-])c2)OC1(C)C,-,-,-,-,-,-,.,.,.,.
COC(=O)C1=C(C)N(Cc2cccc(C(F)(F)F)c2)C(=NCc2ccc(C(F)(F)F)cc2)NC1c1cccc(F)c1 (centres undefined),.,-,.,.,.,-,.,.,.,.
COc1ccc2oc(C(=O)OC(C)C(=O)N(C)c3ccccc3)c(C)c2c1 (centres undefined),-,-,-,-,.,-,.,.,.,.
O=C(COC(=O)/C=C/c1ccccc1)Nc1nnc(-c2ccccc2)o1,-,-,-,-,.,-,.,.,.,.
O=C1CC(N(O)C2CC(=O)N(Cc3ccccc3)C2=O)C(=O)N1Cc1ccccc1 (centres undefined),-,68.2,-,-,-,-,32.6,53.6,-,-
O=C(NCCN1CCOCC1)c1ccccc1N1C(=O)[C@@H]2Cc3c([nH]c4ccccc34)C(c3ccccc3)N2C1=O (some centres undefined),-,-,-,-,-,-,.,.,.,.
CC(C)CC(N)c1csc(Nc2ncccn2)n1 (centres undefined),.,-,.,.,.,-,.,.,.,.
CCc1c(C#N)c(SCCC(=O)Nc2ccc(F)cc2)nc2c1C(=O)CC(C)(C)C2,-,74,-,-,-,-,33,72,-,-
O=S1(=O)CC(N2CCN(Cc3ccccc3F)CC2)CN1Cc1cn(Cc2cccc(Cl)c2)nn1 (centres undefined),.,-,.,.,.,-,.,.,.,.
Cc1cccc(NC(=O)c2oc3ccc(S(=O)(=O)N4CCOCC4)cc3c2C)c1C,-,58,-,-,-,-,31,51,-,-
Cc1cn([C@H]2C[C@H](O)[C@@H](CNCC3=Cc4cc(O)ccc4OC3)O2)c(=O)[nH]c1=O,.,-,.,.,.,-,.,.,.,.
SMILES,CHO parental Ca,TAAR1 antagonist,OX1R antag-1,OX1R antag-2,GPR7 antagonist,TAAR1 agonist,nonsel antag count,TAAR1 ant conf,Ga16 ag counter,TAAR1 ag count
CN(c1ccccc1)S(=O)(=O)c1cccc(NC(=O)c2nn(C)c(=O)c3ccccc23)c1,-,59.3,-,-,.,-,25.3,-,-,-
Clc1ccc(CN2C3=NCCCN3c3ccccc32)cc1,-,-,-,-,-,-,.,.,.,.
Cc1ccc(-c2ccc(/C=C3\C(=O)ON=C3c3ccccc3)o2)c([N+](=O)[O-])c1,-,64.6,-,-,-,-,77.9,80.7,23.9,-
COc1ccc2[nH]c(=O)c(CN(CC3CCCO3)S(=O)(=O)c3ccccc3F)cc2c1 (centres undefined),-,63,-,-,-,-,26,-,-,-
CNC(=O)c1ccsc1NC(=O)C1CCN(S(=O)(=O)c2ccc(Cl)s2)CC1,-,58.2,-,-,.,-,29.1,-,15.1,-
N/C(=N\c1nc(CSc2nnnn2-c2ccccc2)cc(=O)[nH]1)Nc1ccccc1,-,-,-,-,-,-,.,.,.,.
CC1CCCCN1CCNC(=O)C1CCN(S(=O)(=O)c2cccc3nsnc23)CC1 (centres undefined),-,-,-,-,-,-,.,.,.,.
O=C(c1cccc([N+](=O)[O-])c1)N1CCOCC1,-,-,-,-,-,-,.,.,.,.
CC(C)C[C@@H]1COc2cc(NCCO)ccc2S(=O)(=O)N1,.,-,.,.,.,-,.,.,.,.
CCc1ccc(NC(=O)c2cnc(N3CCN(c4ccccn4)CC3)c3ccccc23)cc1,-,68,-,-,-,-,37,55,12,-
CC(=O)c1cc(Cl)ccc1OCc1cccc(S(=O)(=O)N2CCOCC2)c1,-,91,-,-,.,-,35,55,13,-
NS(=O)(=O)OCCCc1ccc(C(F)(F)F)cc1,-,-,-,-,-,-,.,.,.,.
O=C(NCc1cccs1)c1cc(-c2ccccc2)nc2ccccc12,-,58,-,-,-,-,23,-,-,-
